# Screening data: PubChem, several laboratories
# VIM-2 inhibitor – inhibitors of Pseudomonas aeruginosa VIM-2 metallo-beta-lactamase | inhibition, % at 5.6 µM | hit rate 0.89% among 290,000 | purified VIM-2, nitrocefin hydrolysis, epi-absorbance fluorescence | AID 1527;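 active means inhibition above the mean of all tested compounds plus 3 SD, cutoff set per screening run, cut at about 7.5% in these data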;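 further: red hydrolysis product quenches plate fluorescence so inhibitors raise well fluorescence; 0% = enzyme with DMSO and 100% = DMSO without enzyme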
# Jurkat NFkB inh – lowers PMA/ionomycin-induced NF-kB signal in Jurkat cells. PMA/ionomycin-induced NF-kB luciferase reporter, luminescence. inhibition, % at 4 µM. hit rate 0.53% among 330,000. AID 435003; in the data active means inhibition above about 50%
# IMP-1 inh – inhibitors of Pseudomonas aeruginosa IMP-1 metallo-beta-lactamase | purified IMP-1, nitrocefin hydrolysis, epi-absorbance fluorescence | inhibition, % at 5.6 µM | hit rate 0.45% among 290,000;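 active means inhibition above the mean plus 3 SD of all compounds in the same screening run, cut at about 4.5% in these data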;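 further: 0% = IMP-1 with DMSO and 100% = DMSO wells lacking enzyme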
#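 System: purified IMP-1; amount: IMP-1 0.2 nM before substrate addition; compound: single dose, 5.6 µM; times: 25 °C, 15 min preincubation, 25 min reaction; signal: Epi-absorbance via hydrolysed-nitrocefin quenching of white-plate fluorescence, 480/530 nm, EDTA stop; benchmarks: DMSO with and without IMP-1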
# Mdm2-MdmX inh – human Mdm2/MdmX binding inhibition | O15151+Q00987 | hit rate 3% among 330,000 | AID 485346 | inhibition, % at 8 µM | SaOS-2 split-luciferase Mdm2/MdmX complementation, luminescence;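 active means inhibition of at least 50% at 8 µM in the primary screen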
# 697 NFkB inh – lowers PMA/ionomycin-induced NF-kB signal in 697 B cells. 697 B-cell NF-kB luciferase reporter, 16 h. inhibition, % at 4 µM. hit rate 0.33% among 330,000. AID 435022; in the data active means inhibition above about 35%
# aSyn 5UTR inh – 5' untranslated region of α-synuclein, MLPCN primary screen; alpha-synuclein 5'UTR reporter, inhibitor activity; inhibition, % (tested at 7.5 µM); hit rate 0.82% among 300,000; AID 1813; in the data active means inhibition above about 60%;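 further: H4 neuroglioblastoma cells stably carrying SNCA 5'UTR luciferase fusion; 0% = DMSO wells and 100% = positive control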
# An asterisk follows results filed as active; x = no result given. Shown are actives, neighbours in structure and some others; about 4.7% of the full set was active somewhere.
SMILES,VIM-2 inhibitor,Jurkat NFkB inh,IMP-1 inh,Mdm2-MdmX inh,697 NFkB inh,aSyn 5UTR inh
On1c(-c2ccccc2)nc2ccc(Cl)cc21,-5,-60,5.2*,-12,-37,-149
CCCNC1=C(N(C(C)=O)c2cccc(F)c2)C(=O)c2ccccc2C1=O,-1,x,-5,x,x,92*
O=C(COC(=O)COc1ccc(Br)cc1)NC1CCCC1,x,7,x,20,3,x
CC(C)CC(=O)NC(=S)NNC(=O)c1ccc(NC(=O)C2CCCCC2)cc1,-2,13,-2,45,7,75*
COc1ccc(C(Cl)=C(c2ccc(OC)cc2)c2ccc(OC)cc2)cc1,0,-4,12*,22,12,-2
O=c1c2c(nc3c(-c4ccccc4)c[nH]n13)CCC2,-2,4,-3,-2,7,-37
Cn1c(C(=O)O)c(CC(=O)Nc2ccccc2F)c2ccccc21,1,-3,1,-3,7,4
CCOc1ccc(S(=O)(=O)/N=C(/Nc2ccc(C(C)=O)cc2)c2ccccc2)cc1,x,-11,x,2,-29,x
COc1ccc(C(=O)Nn2c(SCC(=O)NCC3CCCO3)nc3ccccc3c2=O)cc1 (stereo unspecified),-2,-33,-3,42,-110,87*
CCS(=O)(=O)CCSc1nc2ccccc2o1,2,-10,-3,11,14,17
Cc1ccc(NC(=O)COC(=O)COc2cccc3c2OC(C)(C)C3)cc1S(=O)(=O)N1CCOCC1,x,7,x,25,-3,-7
Cc1cccc(C)c1Nc1nnc(SCC(=O)NCc2cccs2)s1,0,2,-2,-1,14,-3
CCn1c2ccccc2c2nnc(SCC(=O)NC3CCS(=O)(=O)C3)nc21 (stereo unspecified),3,6,-4,-9,1,-26
CCC(c1nnc(SCC(=O)Nc2ccc(C(C)=O)cc2)n1C1CCCCC1)N(C)C (stereo unspecified),12*,1,-3,19,-4,5
COc1ccc(N2COC3c4cccc5cccc(c45)C32)cc1 (stereo unspecified),1,-8,4.7*,-2,-25,-21
CCCN1CCN(CCCNC(=O)c2cc3c(=O)[nH]c4ccccc4c3s2)CC1,10*,-16,-2,13,-3,-10
Cc1cccc(-n2ncc3c(N4CCOCC4)ncnc32)c1,-2,-39,-2,23,-81,77*
CN(C)CCN(C(=O)/C=C/c1cccs1)c1nc2ccc(Br)cc2s1,0,14,-1,27,13,21
O=C(O)c1ccccc1C(=O)NCCc1c(C(=O)O)[nH]c2ccc(Cl)cc12,10*,1,-3,-27,0,9
COc1cc(C(=O)Nc2ccc3ccccc3c2)cc(OC)c1OC,0,42,2,40,-40,88*
CCCN(CCC)CCCNC(=O)c1cn(CCOC)c(=O)c2c1c1ccccc1n2C,1,1,-3,8,18,0
O=C(CN1C(=O)c2cccc([N+](=O)[O-])c2C1=O)OCC(=O)N1CCCCC1,x,-5,x,11,3,-35
O=C(O)CN1C(=O)c2cccc(Oc3ccc(Cl)cc3)c2C1=O,0,-13,12*,0,-3,-3
CCC1CCCCN1CCCNC(=O)c1c(O)nc2ccccn2c1=O (stereo unspecified),-1,15,-4,12,5,8
CCN1CCN(c2ccc(NC(=O)c3cccc(OCc4ccccc4)c3)cc2)CC1,5,-18,-3,38,-57,-20
SMILES,VIM-2 inhibitor,Jurkat NFkB inh,IMP-1 inh,Mdm2-MdmX inh,697 NFkB inh,aSyn 5UTR inh
COc1ccc2c(c1OC)c(=O)n1c3ccc(OC(C)C(=O)NCCCN4CCOCC4)cc3c3ccnc2c31 (stereo unspecified),11*,0,-2,39,23,-42
Cc1c(CC(=O)O)c(=O)oc2c(C)c(OCc3ccc(F)cc3Cl)ccc12,-2,-1,20*,25,-1,6
COc1ccc(CC(=O)NNC(=O)c2ccncc2)cc1,-5,1,-2,-14,14,0
O=C(NCCCO)C12CC3CC(CC(C3)C1)C2,0,-2,-3,-5,12,20
Cc1ccc(S(=O)(=O)Nc2ccc(NC(=O)Nc3ccc(F)cc3F)cc2)cc1,-1,6,-4,42,-6,78*
CC(=O)c1ccc(C(=O)Nc2ccc3c(c2)C(=O)NC3=O)cc1,0,-3,6.1*,-8,9,32
